Laboratory results taken from publication PMC4284021 (The Journal of Pharmacy and Pharmacology, 2014).
Where “and” joins values, the source holds several entries; their conditions need not be identical. Equal values may be shown once. Entries after “also recorded” stand apart in the source; their conditions may differ. Marks after values point to notes of the source that are not given here.

What was measured:
[1] = Multiple-dose pharmacokinetics of evacetrapib in plasma; format: in vivo, human; conditions: for CL/F: geometric mean (CV %)
Outline: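 Once-daily oral doses of 10–600 mg for 14–15 days. Sampling: six serial samples on Day 1; 11 through 336 h after the last dose; trough samples on Days 2, 3, 4, 7 and 10. Acidified K2EDTA plasma was extracted by anion-exchange SPE with an isotope-labelled internal standard. Analysis by C18 LC/MS/MS, positive ion, SRM m/z 639→314. Range 1–1000 ng/ml. Parameters by non-compartmental analysis; dose proportionality on Day 14 by power model.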

[2] = biological target: T1, cholesteryl ester transfer protein (CETP) activity (Homo sapiens, UniProt P11597); assay: Serum CETP activity by fluorometric assay in healthy subjects; format: in vivo; conditions: for CETP activity: Mean % change from baseline (90% CI) / CETP activity: Mean % change vs placebo (90 % CI): trough (predose) day 14
T1 sequence (P11597 18-493): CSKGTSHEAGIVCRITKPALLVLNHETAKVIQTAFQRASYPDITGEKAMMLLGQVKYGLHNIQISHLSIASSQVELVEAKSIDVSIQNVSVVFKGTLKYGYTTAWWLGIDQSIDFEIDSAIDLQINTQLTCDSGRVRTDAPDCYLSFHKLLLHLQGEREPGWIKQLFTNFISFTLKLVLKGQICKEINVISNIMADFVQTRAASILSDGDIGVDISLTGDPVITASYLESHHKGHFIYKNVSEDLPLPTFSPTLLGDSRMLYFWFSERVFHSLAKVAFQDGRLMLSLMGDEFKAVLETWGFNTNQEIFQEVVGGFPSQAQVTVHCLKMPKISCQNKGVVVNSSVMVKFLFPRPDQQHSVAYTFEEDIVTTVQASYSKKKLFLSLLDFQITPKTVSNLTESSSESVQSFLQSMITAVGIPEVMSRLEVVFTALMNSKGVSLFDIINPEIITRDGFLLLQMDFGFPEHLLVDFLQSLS
Outline: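 Serum was sampled at the pharmacokinetic time points, including pre-dose troughs, after once-daily oral dosing (10–600 mg) or placebo. CETP activity was measured by fluorometric assay and expressed as the maximum test-compound-inhibitable activity. Change from baseline was analysed with an Emax dose model (Hill coefficient 1, baseline covariate).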

CETP mass = assay: Serum CETP mass by sandwich ELISA in healthy subjects; format: in vivo, human; conditions: for CETP mass: Mean % change from baseline (90% CI) / CETP mass: Mean % change vs placebo (90 % CI): trough (predose) day 14
Outline: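 CETP mass was measured in serum by sandwich ELISA. Samples were taken at baseline and on Days 2, 7 and 14 of once-daily oral dosing (10–600 mg) or placebo.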

HDL-C and LDL-C = assay: Emax model of plasma evacetrapib exposure; format: in vivo, human; conditions: model estimate (90% CI)
Outline: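 Change from baseline in HDL-C and LDL-C on Day 14 was fitted against steady-state plasma AUC. AUC came from LC/MS/MS and non-compartmental analysis. Model: Emax, the maximal response, and EAUC50, the AUC giving 50% of the maximal response.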

healthy subjects [3] = assay: 24-h ambulatory blood pressure monitoring; format: in vivo, human; conditions: for effect on 24-h ambulatory systolic or diastolic blood pressure: 600 mg compared with placebo
Outline: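 Double-blind crossover cohort (n = 15): placebo or 600 mg/day oral test compound for 14 days, then the other treatment after a 21-day washout. Subjects wore the ambulatory monitor about 12 h before Day 1 baseline. On Day 14, dosing came about 1 h after monitoring began. Readings every 20 min by day, every 30 min at night. The first hour was excluded. Value is mean SBP/DBP over the 24 h after dosing.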

healthy subjects [4] = assay: Safety and tolerability monitoring; format: in vivo, human
Outline: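 All enrolled subjects were monitored on placebo or once-daily 10–600 mg oral capsules for up to 15 days. Monitoring covered vital signs, serum and plasma electrolytes, plasma renin activity, aldosterone, plasma and salivary cortisol, and adverse events coded by MedDRA 11.0 preferred term.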

dyslipidemic patients = conditions: cited from earlier work
healthy volunteers = conditions: doses of up to 1200 mg for 10 days; cited from earlier work
[5] = AUC producing 50% of maximal response
[6] = 600 mg, 24-h ABPM, Day 1 (baseline), mean (90% CI)
[7] = 600 mg/day for 14 days, 24-h ABPM
[8] = 600 mg/day for 14 days, 24-h ABPM, (90% CI)
[9] = 600 mg/day, 24-h ABPM, Day 14, mean (90% CI)
[10] = Phase 2, nearly 400 dyslipidemic patients

CL/F ([1]; 10 mg once daily, steady state): 17.5 (21) l/h
CL/F ([1]; 100 mg once daily, steady state): 21.7 (30) l/h
CL/F ([1]; 300 mg once daily, steady state): 39.6 (44) l/h
CL/F ([1]; 600 mg once daily, steady state, n = 24): 43.6 ^e (34) l/h
dose proportionality of plasma exposure ([1]; 10–600 mg): less than dose-proportional
mean apparent oral clearance at steady state, range across doses ([1]; 10–600 mg): 17.5 to 43.6 L/h
AUCt,ss for 600 mg relative to 100 mg ([1]; after 14 daily doses): approximately threefold
accumulation ratio during multiple dosing ([1]; based on trough concentrations, between Days 1 and 14): 2–2.5
half-life ([1]; human, plasma, oral): 1440 to 2640 min
Tmax ([1]; human, plasma, oral, 10 mg, tmax, 10 mg once daily, steady state, median (range)): 4.02 h
time to steady state ([1]; once-daily dosing): approximately 10 days
CETP activity: Mean % change from baseline (90% CI) ([2]; 10 mg/day): −14.60 (−22.33, −6.87) %
CETP activity: Mean % change vs placebo (90 % CI) ([2]; 10 mg/day): −16.08 (−23.23, −8.94) ^*** %
trough inhibition of CETP activity ([2]; 100 mg): 65%
CETP activity: Mean % change from baseline (90% CI) ([2]; 100 mg/day): −64.54 (−73.08, −56.00) %
CETP activity: Mean % change vs placebo (90 % CI) ([2]; 100 mg/day): −66.02 (−78.93, −53.11) ^*** %
trough inhibition of CETP activity ([2]; 300 mg): 84%
CETP activity: Mean % change from baseline (90% CI) ([2]; 300 mg/day): −84.26 (−91.34, −77.18) %
CETP activity: Mean % change vs placebo (90 % CI) ([2]; 300 mg/day): −85.74 (−97.43, −74.05) ^*** %
trough inhibition of CETP activity ([2]; 600 mg): 91% and 91.2%
inhibition of CETP activity compared with placebo ([2]; 600 mg, after multiple doses): 93%
CETP activity: Mean % change from baseline (90% CI) ([2]; 600 mg/day): −91.18 (−99.71, −82.66) %
CETP activity: Mean % change vs placebo (90 % CI) ([2]; 600 mg/day): −92.66 (−104.92, −80.41) ^*** %
SMILES: Cc1cc(C)c2c(c1)[C@@H](N(Cc1cc(C(F)(F)F)cc(C(F)(F)F)c1)c1nnn(C)n1)CCCN2C[C@H]1CC[C@H](C(=O)O)CC1 [evacetrapib]
levels of evacetrapib 3 weeks after last dose ([1]; 600 mg/day for 14 days, crossover cohort, 3-week washout): undetectable levels; also recorded: complete washout
levels of evacetrapib after 2-week (336 h) washout ([1]; each dose group): returned to levels at or near baseline; also recorded: decreased to near the lower limit of detection
CETP activity after 2-week (336 h) washout ([2]; each dose group): returned to levels at or near baseline; also recorded: returned to baseline levels
CETP mass: Mean % change from baseline (90% CI) (CETP mass; 10 mg/day): 20.18 (9.92, 30.45) %
CETP mass: Mean % change vs placebo (90 % CI) (CETP mass; 10 mg/day): 20.58 (11.28, 29.88) ^*** %
CETP mass: Mean % change from baseline (90% CI) (CETP mass; 100 mg/day): 95.77 (82.14, 109.41) %
CETP mass: Mean % change vs placebo (90 % CI) (CETP mass; 100 mg/day): 96.17 (76.37, 115.97) ^*** %
CETP mass: Mean % change from baseline (90% CI) (CETP mass; 300 mg/day): 131.72 (122.10, 141.34) %
CETP mass: Mean % change vs placebo (90 % CI) (CETP mass; 300 mg/day): 132.12 (115.85, 148.38) ^*** %
CETP mass: Mean % change from baseline (90% CI) (CETP mass; 600 mg/day): 145.34 (133.29, 157.39) %
CETP mass: Mean % change vs placebo (90 % CI) (CETP mass; 600 mg/day): 145.73 (128.99, 162.48) ^*** %
CETP mass approximately 2 weeks after the last dose (CETP mass; human, in vivo): returned to levels at or near baseline; also recorded: returned to baseline
EAUC50 for the HDL-C model (HDL-C and LDL-C; [5]): 4110 ng·h/mL
EAUC50 for the LDL-C model (HDL-C and LDL-C; [5]): 582 (194 to 1810) ng · h/ml
maximum theoretical change from baseline for HDL-C (Emax) (HDL-C and LDL-C; after 14 days of dosing): 126%
maximum theoretical change from baseline for LDL-C (Emax) (HDL-C and LDL-C; after 14 days of dosing): −28.2%
effect on 24-h ambulatory systolic or diastolic blood pressure (healthy subjects [3]): No significant differences
effect on 24-h ambulatory systolic or diastolic blood pressure (healthy subjects [3]; listed as Evacetrapib): did not produce any significant effect
correlation between exposure and blood pressure (Spearman's rank correlation coefficient) (healthy subjects [3]; 600 mg crossover cohort, P = 0.964): 0.00954
Diastolic blood pressure, Day 1 mean (healthy subjects [3]; [6]): 68.27 (64.82, 71.72) mmHg
Systolic blood pressure, Day 1 mean (healthy subjects [3]; [6]): 112.16 (109.12, 115.19) mmHg
Diastolic blood pressure, Difference (comparison with placebo) (healthy subjects [3]; [7]): −2.28 mmHg
Systolic blood pressure, Difference (comparison with placebo) (healthy subjects [3]; [7]): −1.96 mmHg
Diastolic blood pressure, LS mean change (healthy subjects [3]; [8]): 0.60 (−1.45, 2.65) mmHg
Systolic blood pressure, LS mean change (healthy subjects [3]; [8]): −0.27 (−2.64, 2.11) mmHg
Diastolic blood pressure, Day 14 mean (healthy subjects [3]; [9]): 73.72 (70.26, 77.18) mmHg
Systolic blood pressure, Day 14 mean (healthy subjects [3]; [9]): 118.28 (113.78, 122.77) mmHg
severity of adverse events (healthy subjects [4]; 10–600 mg): mild to moderate
tolerability (healthy subjects [4]; 10–600 mg for up to 15 days): generally well tolerated
changes in routine serum chemistries (liver transaminases, complete blood counts, urinalysis) (healthy subjects [4]; in vivo): No clinically relevant changes
effect on aldosterone (healthy subjects [4]; multiple daily doses): no effect
subjects reporting rash-related AEs (discontinued the study) (healthy subjects [4]; two at 300 mg, two at 600 mg): Four
tolerability (dyslipidemic patients; 12 weeks, daily doses up to 500 mg monotherapy or 100 mg with a statin): well tolerated
decrease in LDL-C (dyslipidemic patients; [10]): up to 36%
increase in HDL-C levels (dyslipidemic patients; [10]): up to 129%
effects on blood pressure or mineralocorticoid activity (dyslipidemic patients; Phase 2): without having effects
QT interval prolongation (healthy volunteers): no evidence of QT interval prolongation
tolerability (healthy volunteers): well tolerated
